Four compounds from ChEMBL document CHEMBL1125903, “New derivatives of kanamycin B obtained by modifications and substitutions in position 6". 1. Synthesis and microbiological evaluation” (1991) can be followed below.

Converted amounts (≈) assume the structure as drawn. Bounds are passed on as bounds.

The term MIC denotes the least concentration at which growth counts as inhibited. High values mean a less susceptible organism, low ones a more susceptible organism.

Assay [1] deals with Salmonella typhimurium. As to the kind of experiment: Minimum inhibitory concentration measured against Salmonella Typhimurium (ATCC 14028). The class given is functional, Salmonella enterica subsp. enterica serovar Typhimurium. Conditions: Salmonella enterica. The procedure, abridged:
(§1)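 Agar dilution MIC on Mueller-Hinton agar supplemented with CaCl2 and MgCl2 (NCCLS standards), 2-fold dilutions. Compounds tested as sulfate salts dissolved in sterile water; values expressed in mg/L of free base, with base content determined by 1H NMR. Spots of 10^4-10^5 CFU applied by multipoint inoculator. Growth read visually after 24 h at 37 °C.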

The test system of assay [2] is Enterobacter cloacae. As to the kind of experiment: Minimum inhibitory concentration measured against Enterobacter cloacae (ATCC 23355). The class given is functional. In short, it runs like this:
as §1

Assay [3] deals with Bacillus subtilis. As to the kind of experiment: Minimum inhibitory concentration measured against Bacillus subtilis (ATCC 6633). The class given is functional. In short, it runs like this: as §1
Assay [4] deals with Pseudomonas aeruginosa. As to the kind of experiment: Minimum inhibitory concentration measured against Pseudomonas aeruginosa (NCTC 10701). The class given is functional. The procedure, abridged:
as §1

Assay [5] has as its system Citrobacter freundii. As to the kind of experiment: Minimum inhibitory concentration measured against Citrobacter freundii (ATCC 8090). It counts as functional. The procedure, abridged:
as §1

Assay [6] relates to Enterococcus faecalis. As to the kind of experiment: Minimum inhibitory concentration measured against […] faecalis (ATCC 19431). The class given is functional. The procedure, abridged:
as §1

In assay [7] the test system is Klebsiella aerogenes. As to the kind of experiment: Minimum inhibitory concentration measured against Enterobacter aerogenes (ATCC 13048). It counts as functional. In short, it runs like this:
as §1

The subject of assay [8] is Staphylococcus aureus. As to the kind of experiment: Minimum inhibitory concentration measured against Staphylococcus aureus (ATCC 25923). It counts as functional. The procedure, abridged: as §1
The subject of assay [9] is Klebsiella pneumoniae. As to the kind of experiment: Minimum inhibitory concentration measured against Klebsiella pneumoniae (ATCC 13883). It counts as functional. The procedure, abridged: as §1
In assay [10] the test system is Serratia marcescens. As to the kind of experiment: Minimum inhibitory concentration measured against Serratia marcescens (ATCC 8100). The class given is functional. The procedure, abridged: as §1
Assay [11] deals with Staphylococcus epidermidis. As to the kind of experiment: Minimum inhibitory concentration measured against Staphylococcus epidermidis (ATCC 12228). The class given is functional. In short, it runs like this:
as §1

The subject of assay [12] is Escherichia coli. As to the kind of experiment: Minimum inhibitory concentration measured against Escherichia coli (ATCC 25922). It counts as functional. In short, it runs like this: as §1
The subject of assay [13] is Proteus vulgaris. As to the kind of experiment: Minimum inhibitory concentration measured against Proteus vulgaris (ATCC 13315). It counts as functional. In short, it runs like this:
as §1

For assay [14], the system named is Serratia marcescens. As to the kind of experiment: Minimum inhibitory concentration measured against CDC 87457 strain. It counts as functional. The procedure, abridged:
as §1

Take `CC(=O)N(C)CC1OC(OC2C(NC(=O)OC(C)(C)C)CC(NC(=O)OC(C)(C)C)C(OC3OC(CNC(=O)OC(C)(C)C)C(O)C(O)C3NC(=O)OC(C)(C)C)C2O)C(O)C(NC(=O)OC(C)(C)C)C1O` (stereo not drawn): the minimal inhibitory concentration (MIC) in assay [1] was 64 mg/L (≈ 61.6 µM); in assay [2] it was 1 mg/L (≈ 0.962 µM); in assay [3], 32 mg/L (≈ 30.8 µM); in assay [4] it was greater than 64 mg/L; in [5], 8 mg/L (≈ 7.7 µM); in assay [6], greater than 64 mg/L. Further, the minimum inhibitory concentration (MIC) in [7] was 32 mg/L (≈ 30.8 µM); in assay [8], 4 mg/L (≈ 3.85 µM); in assay [9], 8 mg/L (≈ 7.7 µM); in assay [10], greater than 64 mg/L; in assay [11] it was 2 mg/L (≈ 1.92 µM); in assay [12] it was 32 mg/L (≈ 30.8 µM). In [13], this compound showed a minimum inhibitory concentration (MIC) of 8 mg/L (≈ 7.7 µM).

As for `CCCCCC(=O)N(CCCC)CC1OC(OC2C(NC(=O)OC(C)(C)C)CC(NC(=O)OC(C)(C)C)C(OC3OC(CNC(=O)OC(C)(C)C)C(O)C(O)C3NC(=O)OC(C)(C)C)C2O)C(O)C(NC(=O)OC(C)(C)C)C1O` (stereo not drawn), the minimal inhibitory concentration (MIC) in [1] was greater than 64 mg/L; in assay [2], 32 mg/L (≈ 28.1 µM); in [3], greater than 64 mg/L; in assay [4], greater than 64 mg/L; in assay [5] it was greater than 64 mg/L; in assay [6], greater than 64 mg/L. Besides, the MIC in assay [7], in assay [8], in assay [9], in assay [10], in [11] and in assay [12] was greater than 64 mg/L throughout. Also, the minimal inhibitory concentration (MIC) in [13] was greater than 64 mg/L.

Take `NC[C@H]1O[C@H](O[C@H]2[C@H](O)[C@@H](O[C@H]3O[C@H](CO)[C@@H](O)[C@H](N)[C@H]3O)[C@H](N)C[C@@H]2N)[C@H](N)[C@@H](O)[C@@H]1O` [BEKANAMYCIN]: the minimum inhibitory concentration (MIC) was found to be 1 mg/L (≈ 2.07 µM) in assay [1]; 0.25 mg/L (≈ 0.517 µM) in assay [2]; 0.5 mg/L (≈ 1.03 µM) in assay [3]; 32 mg/L (≈ 66.2 µM) in [4]; 0.5 mg/L (≈ 1.03 µM) in [5]; 16 mg/L (≈ 33.1 µM) in [6]. The MIC in assay [7] was determined as 0.5 mg/L (≈ 1.03 µM); in [8] it was 0.5 mg/L (≈ 1.03 µM); in assay [9] it was 0.25 mg/L (≈ 0.517 µM); in [10], 1 mg/L (≈ 2.07 µM); in assay [11], 0.25 mg/L (≈ 0.517 µM); in [12] it was 1 mg/L (≈ 2.07 µM). For the same compound, the figures for the minimal inhibitory concentration (MIC) in assay [13] and in assay [14] were 0.25 mg/L (≈ 0.517 µM) and 1 mg/L (≈ 2.07 µM), respectively.

Consider `CCCSCC1OC(OC2C(NC(=O)OC(C)(C)C)CC(NC(=O)OC(C)(C)C)C(OC3OC(CNC(=O)OC(C)(C)C)C(O)C(O)C3NC(=O)OC(C)(C)C)C2O)C(O)C(NC(=O)OC(C)(C)C)C1O` (stereo not drawn), for which the MIC in [1] was 8 mg/L (≈ 7.68 µM); in assay [2] it was 0.25 mg/L (≈ 0.24 µM); in assay [3] it was 4 mg/L (≈ 3.84 µM); in [4], greater than 64 mg/L; in [5] it was 1 mg/L (≈ 0.959 µM); in assay [6], 8 mg/L (≈ 7.68 µM). Further, the minimum inhibitory concentration (MIC) in assay [7] is 4 mg/L (≈ 3.84 µM); in assay [8] it was 1 mg/L (≈ 0.959 µM); in assay [9], 2 mg/L (≈ 1.92 µM); in assay [10], greater than 64 mg/L; in assay [11], 0.25 mg/L (≈ 0.24 µM); in assay [12], 2 mg/L (≈ 1.92 µM). The same compound yielded an MIC in assay [13] of 1 mg/L (≈ 0.959 µM).
